The record followed here is ChEMBL document CHEMBL1139471, “Antitumor polycyclic acridines. 17. Synthesis and pharmaceutical profiles of pentacyclic acridinium salts designed to destabilize telomeric integrity” (J Med Chem, 2005).

A value given as a limit tells only on which side of the number the result lay.

What is called IC50 is the concentration at which inhibition is half-maximal. The term GI50 denotes the concentration that inhibits growth by half. By solubility is commonly meant how much of the substance goes into solution per volume. Low values mean a poorly soluble substance, high ones a readily soluble substance.

Series [1] is described as follows: Inhibition of telomerase by TRAP assay. More on the design: species or system Homo sapiens.
A short description of series [2]: Selectivity index, ratio of mean GI50 for NCI60 cell panel to IC50 for telomerase. In kind it is functional, Homo sapiens. A digest of the protocol:
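Selectivity index calculated as mean GI50 (NCI 60 panel, 2-day exposure) divided by the telomerase IC50 from the TRAP assay.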

Series [3] can be described thus: Growth inhibition of NCI60 cell panel. The series is classed as functional. As to conditions: Homo sapiens. A digest of the protocol: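 NCI 60 human tumor cell panel with a 2-day drug exposure; mean GI50 reported.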
Series [4] in a line: Stability in RPMI tissue culture medium at 37 degC after 72 hrs. The series is classed as ADME. Summed up: (§1)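 Drug at 10 μM in RPMI containing 10% FBS without cells, held at 37 °C up to 72 h. Monitored by absorbance at λmax and spectrum shape, and by HPLC of aliquots for loss of parent and appearance of new peaks. LC-MS run on the 72 h sample.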
Series [5] in a line: Aqueous solubility at 25 degC. In kind it is physicochemical. As to conditions: water; call rule not given here.
Series [6] in a line: Metabolic stability in Sprague-Dawley rat liver microsomes assessed as drug remaining after 4 hrs. On the technique in general: Liver microsomes are vesicles of endoplasmic reticulum, rich in cytochrome P450 enzymes.
In the next series the test system is A549. The experiment in a line: Stability in RPMI tissue culture medium at 37 degC incubated with human A549 cells at 0.5 uM after 72 hrs. In kind it is ADME, cell-based. As to conditions: a549, 72 h. Summed up: (§2)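 A549 or MCF-7 cells seeded at 5 × 10^5 per flask and attached overnight in RPMI with 10% serum at 37 °C. Medium then replaced with medium containing 0.5 μM drug. Medium sampled in triplicate at 0, 24, 48 and 72 h, deproteinized with acetonitrile. Isocratic C18 HPLC, fluorescence detection ex 483/em 543 nm. Drug peak height given as % of time zero; mean and SD of two flasks.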

The nature of series [7]: Stability in RPMI tissue culture medium at 37 degC at 10 uM after 72 hrs. The series is classed as ADME. A digest of the protocol: as §1
In another series the test system is Liver microsomes. The series is described as follows: Metabolic stability in Sprague-Dawley rat liver microsomes at 2 uM after 4 hrs. In kind it is ADME, Microsome. Summed up: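 Pooled male Sprague-Dawley rat liver microsomes (0.5 mg/mL protein) in 100 mM potassium phosphate pH 7.4 with 5 mM MgCl2 and 1 mM NADPH. Drug at 2 μM final, diluted from a DMSO stock, incubated 4 h at 37 °C. Stopped with cold acetonitrile, then reverse-phase C18 HPLC of the parent peak. Controls: P450-null human lymphoblast microsomes for protein binding; DF 203 for microsomal activity.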

The nature of series [8]: Stability in RPMI tissue culture medium at 37 degC incubated with human MCF7 cells at 0.5 uM after 72 hrs. As to conditions: read-out: Stability. In kind it is ADME, cell-based. Summed up:
as §2

The compound `CN1c2ccccc2-c2c3c1cccc3c1ccccc1[n+]2C.[I-]` registered an IC50 in series [1] of 0.38 µM. Also, in [2], the Selectivity index is on record as 3.4. The compound further showed a GI50 in [3] of 1.29 µM.
As to `COS(=O)(=O)[O-].Cc1cc2c3c([n+](C)c4ccc(F)cc4c3c1)-c1cc(F)ccc1N2C`, the Stability result in [4] is “Stable”. In series [1], this compound returned an IC50 of 0.33 µM. For the same compound, the Selectivity index in series [2] is 40. Moreover, the solubility in [5] came to 5000 µM. Also, the remaining at 4 h in series [6] came out at 81%. This compound also came in with a GI50 in series [3] of 13.2 µM.
Turning to `COS(=O)(=O)[O-].Cc1ccc2c(c1)-c1c3c(cc(C)cc3c3cc(C)ccc3[n+]1C)N2C`, the IC50 in [1] was 0.25 µM. Further, the Selectivity index in series [2] is recorded as 1.8. This compound also showed a GI50 in [3] of 0.41 µM.
`CC(=O)OCCCc1cc2c3c([n+](C)c4ccc(/C=C/C(=O)N5CCOCC5)cc4c3c1)-c1ccccc1N2C.[I-]`: the Activity result (in the series on A549; in [7]) was “Not Active” in each case. The IC50 in series [1] was determined as 0.38 µM. In addition, the Selectivity index in series [2] is 72.4. This compound yielded a GI50 in series [3] of 27.5 µM.
On to `COc1cc2c3c([n+](C)c4ccccc4c3c1)-c1ccc(/C=C/C(=O)N3CCN(C(C)=O)CC3)cc1N2C`, for which the GI50 in series [3] worked out at 93.3 µM.
In series [1], `COC(=O)/C=C/c1ccc2c(c1)c1cccc3c1c([n+]2C)-c1ccccc1N3C` came in with an IC50 of 0.2 µM. That is a sub-micromolar value.
For `COc1cc2c3c([n+](C)c4ccccc4c3c1)-c1ccc(/C=C/C(=O)N3CCOCC3)cc1N2C.[I-]`, the IC50 in [1] was 2.18 µM. In addition, in [2], the Selectivity index is recorded as 2. Besides, the GI50 in [3] was determined as 43.7 µM.
As for `CN1c2ccccc2-c2c3c1cc(/C=C/C(=O)N1CCOCC1)cc3c1cc(Cl)ccc1[n+]2C`, the GI50 in [3] stood at 12 µM.
Consider `CN1c2ccccc2-c2c3c1cccc3c1cc(/C=C/C(=O)N3CCOCC3)ccc1[n+]2C.[I-]`, for which the Stability entry in [4] is “Stable”. Moreover, in [1], inhibition was half-maximal at 0.37 µM (IC50). For the same compound, the Selectivity index in series [2] is reported as 183. Also, in [5], the solubility is 1000 µM. The compound further had a GI50 in [3] of 68 µM. This compound also yielded an Activity in the series on Liver microsomes of 66%.
Regarding `CC(=O)OCCCc1ccc2c(c1)N(C)c1cc(CCCOC(C)=O)cc3c1c-2[n+](C)c1ccccc31.[I-]`, 2.3 µM corresponded to half-maximal inhibition in [1] (IC50). Further, the Selectivity index in series [2] amounted to 1.45. Further, it took 3.31 µM to inhibit growth in [3] by half (GI50).
For `CC(=O)OCCCc1cc2c3c([n+](C)c4ccc(CCCOC(C)=O)cc4c3c1)-c1ccccc1N2C.[I-]`, in that order: 3.22 µM, 1.2 and 3.8 µM.
`COC(=O)/C=C/c1ccc2c(c1)N(C)c1cc(OC)cc3c1c-2[n+](C)c1ccccc31` came in with a concentration for half-maximal inhibition (IC50) in series [1] of more than 1 µM. Besides, growth in series [3] was halved (GI50) at 4.58 µM.
For the compound `COC(=O)CCc1ccc2c(c1)c1cccc3c1c([n+]2C)-c1ccccc1N3C`, 3.02 µM corresponded to half-maximal inhibition in [1] (IC50).
In series [3], `COc1cc2c3c([n+](C)c4ccc(/C=C/C(=O)N5CCOCC5)cc4c3c1)-c1ccccc1N2C` displayed a GI50 of 9.33 µM.
As for `CC(=O)Nc1ccc2c3cccc4c3c([n+](C)c2c1)-c1ccccc1N4C.[I-]`, the Stability result in [4] is “Stable”. In series [1], the IC50 was determined as 0.38 µM. In addition, the Selectivity index in series [2] was 31.6. Further, the remaining at 72 h, 0.5 µM in [8] was 43%. Also, the remaining at 4 h in series [6] was found to be 69%. In [3], this compound yielded a GI50 of 12 µM.
